From ChEMBL document CHEMBL2086222, “Bioassay-guided isolation of prenylated xanthones and polycyclic acylphloroglucinols from the leaves of Garcinia nujiangensis” (J Nat Prod, 2012)
Active and inactive are the calls of the source. No cut-off for these calls is given here.

Assays:
MCF7 = assay: Cytotoxicity against human MCF7 cells assessed as reduction in cell viability at 5 to 40 uM after 72 hrs by MTT assay; assay type: functional, cell-based
In short: (§1)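 Cells in RPMI 1640, DMEM or DMEM/F12 with 10% FBS, 37 °C, 5% CO2. Plated at 5 × 10^3 cells/well and attached overnight. Exposed 72 h to 5, 10, 20 or 40 μM from DMSO stocks diluted in medium. MTT (5 mg/mL stock in PBS) added for 4 h at 37 °C, formazan dissolved in DMSO, A490 read. Untreated cells taken as 100%.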

A549 [1] = assay: Cytotoxicity against human A549 cells assessed as reduction in cell viability at 5 to 40 uM after 72 hrs by MTT assay; assay type: functional, cell-based; in short: as §1
A-375 [2] = assay: Cytotoxicity against human A375 cells assessed as reduction in cell viability at 5 to 40 uM after 72 hrs by MTT assay; assay type: functional, cell-based; in short: as §1
PANC-1 [3] = assay: Cytotoxicity against human PANC1 cells assessed as reduction in cell viability at 5 to 40 uM after 72 hrs by MTT assay; assay type: functional, cell-based; in short: as §1
NCI-H2126 [4] = assay: Cytotoxicity against human NCI-H2126 cells assessed as reduction in cell viability at 5 to 40 uM after 72 hrs by MTT assay; assay type: functional, cell-based; in short: as §1
AGS [5] = assay: Cytotoxicity against human AGS cells assessed as reduction in cell viability at 5 to 40 uM after 72 hrs by MTT assay; assay type: functional, cell-based; in short: as §1
MDA-MB-231 = assay: Cytotoxicity against human MDA-MB-231 cells assessed as reduction in cell viability at 5 to 40 uM after 72 hrs by MTT assay; assay type: functional, cell-based; in short: as §1
BXPC-3 [6] = assay: Cytotoxicity against human BxPC3 cells assessed as reduction in cell viability at 5 to 40 uM after 72 hrs by MTT assay; assay type: functional, cell-based; in short: as §1
[7] = Cytotoxicity against human MIHA cells assessed as reduction in cell viability at 5 to 40 uM after 72 hrs by MTT assay; assay type: cell-based; in short: as §1
SMMC-7721 [8] = assay: Cytotoxicity against human SMMC7721 cells assessed as reduction in cell viability at 5 to 40 uM after 72 hrs by MTT assay; assay type: functional, cell-based; in short: as §1
HepG2 = assay: Cytotoxicity against human HepG2 cells assessed as reduction in cell viability at 5 to 40 uM after 72 hrs by MTT assay; assay type: functional, cell-based; in short: as §1
U-87MG ATCC = assay: Cytotoxicity against human U87 cells assessed as reduction in cell viability at 5 to 40 uM after 72 hrs by MTT assay; assay type: functional, cell-based; in short: as §1
PANC-1 [9] = assay: Cytotoxicity against human PANC1 cells assessed as reduction in cell viability after 72 hrs by MTT assay; assay type: functional, cell-based; settings: PANC-1, 72 h; in short: as §1
SMMC-7721 [10] = assay: Cytotoxicity against human SMMC7721 cells assessed as reduction in cell viability after 72 hrs by MTT assay; assay type: functional, cell-based; settings: SMMC-7721, 72 h; in short: as §1
BXPC-3 [11] = assay: Cytotoxicity against human BxPC3 cells assessed as reduction in cell viability after 72 hrs by MTT assay; assay type: functional, cell-based; settings: BXPC-3, 72 h; in short: as §1
A549 [12] = assay: Cytotoxicity against human A549 cells assessed as reduction in cell viability after 72 hrs by MTT assay; assay type: functional, cell-based; settings: A549, 72 h
In short: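 Human lung line cultured in RPMI 1640, DMEM or DMEM/F12 with 10% FBS at 37 °C, 5% CO2. 5 × 10^3 cells/well plated and left to attach overnight. Compound taken from DMSO stock, diluted in medium, tested at 5, 10, 20 and 40 μM for 72 h. MTT (5 mg/mL stock) added for 4 h at 37 °C. Formazan dissolved in DMSO, absorbance read at 490 nm. Untreated cells set as 100%.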

NCI-H2126 [13] = assay: Cytotoxicity against human NCI-H2126 cells assessed as reduction in cell viability after 72 hrs by MTT assay; assay type: functional, cell-based; settings: NCI-H2126, 72 h; in short: as §1
AGS [14] = assay: Cytotoxicity against human AGS cells assessed as reduction in cell viability after 72 hrs by MTT assay; assay type: functional, cell-based; in short: as §1
A-375 [15] = assay: Cytotoxicity against human A375 cells assessed as reduction in cell viability after 72 hrs by MTT assay; assay type: functional, cell-based; settings: A-375, 72 h; in short: as §1

| Structure (SMILES) | Activity (MCF7) | Activity (A549 [1]) | Activity (A-375 [2]) | Activity (PANC-1 [3]) | Activity (NCI-H2126 [4]) | Activity (AGS [5]) | Activity (MDA-MB-231) | Activity (BXPC-3 [6]) | Activity [7] | Activity (SMMC-7721 [8]) | Activity (HepG2) | Activity (U-87MG ATCC) | IC50 (PANC-1 [9]) [nM] | IC50 (SMMC-7721 [10]) [nM] | IC50 (BXPC-3 [11]) [nM] | IC50 (A549 [12]) [nM] | IC50 (NCI-H2126 [13]) [nM] | IC50 (AGS [14]) [nM] | IC50 (A-375 [15]) [nM] |
| --- | --- | --- | --- | --- | --- | --- | --- | --- | --- | --- | --- | --- | --- | --- | --- | --- | --- | --- | --- |
| C=C(C)CCC(C[C@@]12C[C@@H](CC=C(C)C)C(C)(C)[C@@](CC=C(C)C)(C(=O)c3c1oc1cc(O)c(O)cc1c3=O)C2=O)C(=C)C (relative stereo) | Active | Active | Active | Active | Active | Active | Active | Active | Non-toxic | Active | Active | Active |  |  |  |  |  |  |  |
| CC(C)=CC[C@H]1C[C@@]23C[C@H](CC=C(C)C)C(C)(C)[C@@](CC=C(C)C)(C(=O)C(C(=O)c4ccc(O)c(O)c4)=C2OC1(C)C)C3=O | Active | Active | Active | Active | Active | Active | Active | Active | Non-toxic | Active | Active | Active |  |  |  |  |  |  |  |
| C=C(C)CCC(C[C@]12C[C@H](CC=C(C)C)C(C)(C)[C@@]3(C[C@@H](C(C)(C)O)OC3=C(C(=O)c3ccc(O)c(O)c3)C1=O)C2=O)C(=C)C (relative stereo) | Active | Active | Active | Active | Active | Active | Active | Active | Non-toxic | Active | Active | Active |  |  |  |  |  |  |  |
| COc1c(OC)c(O)c2c(=O)c3c(CC=C(C)C)c(CC=C(C)C)c(O)c(O)c3oc2c1CC=C(C)C [NUJIANGEXANTHONE B] | Active | Active | Active | Active | Active | Active | Active | Active | Non-toxic | Active | Active | Active |  |  |  |  |  |  |  |
| COc1c(O)c(O)c2c(=O)c3c(CC=C(C)C)c(CC=C(C)C)c(O)c(O)c3oc2c1CC=C(C)C [NUJIANGEXANTHONE A] | Active | Active | Active | Active | Active | Active | Active | Active | Non-toxic | Active | Active | Active |  |  |  |  |  |  |  |
| O=c1c(O)c(-c2ccc(O)cc2)oc2cc(O)cc(O)c12 [KAEMPFEROL] | Active | Active | Active | Active | Active | Active | Active | Active | Non-toxic | Active | Active | Active |  |  |  |  |  |  |  |
| C=C(C)CCC(C[C@]12C[C@@H]3[C@H](C=C(C)C)[C@](C(=O)c4ccc(O)c(O)c4)(C1=O)C(=O)[C@](CC=C(C)C)(C2=O)C3(C)C)C(=C)C (stereo partly specified) | Active | Active | Active | Active | Active | Active | Active | Active | Non-toxic | Active | Active | Active |  |  |  |  |  |  |  |
| C=C(C)[C@@H]1C[C@]23C[C@H](CC=C(C)C)C(C)(C)[C@](CC=C(C)C)(C(=O)C(C(=O)c4ccc(O)c(O)c4)=C2O[C@H]1C=C(C)C)C3=O [GARCINIALIPTONE B] | Active | Active | Active | Active | Active | Active | Active | Active | Non-toxic | Active | Active | Active |  |  |  |  |  |  |  |
| CC(=O)O[C@H]1C(=O)[C@@]2(C)[C@H]([C@H](OC(=O)c3ccccc3)[C@]3(O)C[C@H](OC(=O)[C@H](O)[C@@H](NC(=O)c4ccccc4)c4ccccc4)C(C)=C1C3(C)C)[C@]1(OC(C)=O)CO[C@@H]1C[C@@H]2O [PACLITAXEL] |  |  |  |  |  |  |  |  |  |  |  |  | 260 | 150 | 90 | 720 | 2500 | 1600 | 9.2 |
| C=C(C)CC[C@@H]1C[C@]23C[C@H](CC=C(C)C)C(C)(C)[C@](CC=C(C)C)(C(=O)C(C(=O)c4ccc(O)c(O)c4)=C2OC1(C)C)C3=O [CYCLOXANTHOCHYMOL] | Active | Active | Active | Active | Active | Active | Active | Active | Non-toxic | Active | Active | Active |  |  |  |  |  |  |  |
| C=C(C)CC[C@H]1C[C@@]23C[C@@H](CC=C(C)C)C(C)(C)[C@@](CC=C(C)C)(C(=O)C(C(=O)c4ccc(O)c(O)c4)=C2OC1(C)C)C3=O | Active | Active | Active | Active | Active | Active | Active | Active | Non-toxic | Active | Active | Active |  |  |  |  |  |  |  |
| C=C(C)[C@@H](CC=C(C)C)C[C@@]12C[C@H](CC=C(C)C)C(C)(C)[C@@](CC=C(C)C)(C(=O)C(C(=O)c3ccc(O)c(O)c3)=C1O)C2=O | Active | Active | Active | Active | Active | Active | Active | Active | Non-toxic | Active | Active | Active |  |  |  |  |  |  |  |
| COc1cc2c(=O)c3c(O)c(CC=C(C)C)c(O)c(CC=C(C)C)c3oc2c(O)c1O [XANTHONE V2A] | Active | Active | Active | Active | Active | Active | Active | Active | Non-toxic | Active | Active | Active |  |  |  |  |  |  |  |
| C=C(C)CCC(C[C@@]12C[C@H](CC=C(C)C)C(C)(C)[C@@](CC=C(C)C)(C1=O)c1oc3cc(O)c(O)cc3c(=O)c1C2=O)C(=C)C (relative stereo) | Active | Active | Active | Active | Active | Active | Active | Active | Non-toxic | Active | Active | Active |  |  |  |  |  |  |  |
| CC(C)=CC[C@H]1C[C@@]23C[C@@H](CC=C(C)C)C(C)(C)[C@@](CC=C(C)C)(C(=O)C(C(=O)c4ccc(O)c(O)c4)=C2OC1(C)C)C3=O [CAMBOGIN] | Active | Active | Active | Active | Active | Active | Active | Active | Non-toxic | Active | Active | Active |  |  |  |  |  |  |  |
| CC1(C)C=Cc2c(cc(O)c3c(=O)c4ccc(O)c(O)c4oc23)O1 [ISOJACAREUBIN] |  |  |  |  |  |  |  |  | Non-toxic |  |  |  |  |  |  |  |  |  |  |
